The record followed here is ChEMBL document CHEMBL1671620, “Mutations in the fks1 gene in Candida albicans, C. tropicalis, and C. krusei correlate with elevated caspofungin MICs uncovered in AM3 medium using the method of the European Committee on Antibiotic Susceptibility Testing” (2008).

In brackets after ≈: the same amount, converted by molar mass.

Experiment [1] has as its system Candida albicans. The experiment can be described thus: Antifungal activity against Candida albicans isolate 5 expressing wild type 1,3-beta-glucan synthase grown on AM3 media after 48 hrs by EUCAST microdilution method. The following applies: isolate 5, 24 h, in the assay text read “after 24 hrs” for “after 48 hrs”. The format is functional. The method, boiled down:
(§1)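 EUCAST (AFST-EUCAST) broth microdilution with caspofungin at 0.015 to 8 μg/ml final, in AM3 with glucose added to 2% final. Final inoculum was 10⁵ yeast cells/ml, with microplates prepared in batches and stored at −20°C. Plates were incubated at 35°C in humid ambient air and read spectrophotometrically after shaking at 24 h and 48 h. MIC was ≥50% growth reduction versus drug-free well; 90% end point also read at both times.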

In experiment [2] the test system is Candida albicans. The experiment can be described thus: Antifungal activity against Candida albicans isolate 17 expressing wild type 1,3-beta-glucan synthase grown on AM3 media after 48 hrs by EUCAST microdilution method. The format is functional. The following applies: isolate 17, 24 h, in the assay text read “after 24 hrs” for “after 48 hrs”. The method, boiled down:
as §1
For orientation: In broth dilution the organism is exposed to a series of concentrations in liquid medium.

The test system of experiment [3] is Candida albicans. The experiment can be described thus: Antifungal activity against Candida albicans isolate 13 expressing wild type 1,3-beta-glucan synthase grown on AM3 media after 48 hrs by EUCAST microdilution method. The format is functional. The conditions noted are these: isolate 13, 24 h, in the assay text read “after 24 hrs” for “after 48 hrs”. Summed up:
as §1

Experiment [4] has as its system Candida albicans. Description: Antifungal activity against Candida albicans isolate 2 expressing wild type 1,3-beta-glucan synthase grown on AM3 media after 48 hrs by EUCAST microdilution method. The experiment is classed as functional. The conditions noted are these: isolate 2, 24 h, in the assay text read “24 hrs” for “48 hrs”. Summed up:
as §1

For experiment [5], the system named is Candida albicans. Description: Antifungal activity against Candida albicans isolate 21 harboring 1,3-beta-glucan synthase HS1 point mutant grown on AM3 media after 24 hrs by EUCAST microdilution method. The following applies: isolate 21, 24 h.
In experiment [6] the test system is Candida albicans. The experiment can be described thus: Antifungal activity against Candida albicans isolate 8 expressing wild type 1,3-beta-glucan synthase grown on AM3 media after 48 hrs by EUCAST microdilution method. The experiment is classed as functional. The following applies: isolate 8, 24 h, in the assay text read “after 24 hrs” for “after 48 hrs”. Summed up:
as §1

Experiment [7] has as its system Candida albicans. The experiment can be described thus: Antifungal activity against Candida albicans isolate B311 expressing wild type 1,3-beta-glucan synthase grown on RPMI media after 24 hrs by EUCAST microdilution method. The following applies: isolate B311, 24 h.
The test system of experiment [8] is Candida albicans. Description: Antifungal activity against Candida albicans isolate 24 harboring 1,3-beta-glucan synthase HS1 point mutant grown on AM3 media after 24 hrs by EUCAST microdilution method. The following applies: isolate 24, 24 h.
Experiment [9] relates to Candida albicans. The experiment can be described thus: Antifungal activity against Candida albicans isolate 6 expressing wild type 1,3-beta-glucan synthase grown on AM3 media after 48 hrs by EUCAST microdilution method. The format is functional. The following applies: isolate 6, 24 h, in the assay text read “after 24 hrs” for “after 48 hrs”. Summed up: as §1
A further experiment has as its system Pichia kudriavzevii. Description: Antifungal activity against Candida krusei isolate 1 harboring 1,3-beta-glucan synthase HS1 point mutant grown on AM3 media after 24 hrs by EUCAST microdilution method. The following applies: isolate 1, 24 h.

The term MIC denotes the lowest concentration that inhibits growth of the organism. In the case of `CC[C@H](C)C[C@H](C)CCCCCCCCC(=O)N[C@H]1C[C@@H](O)[C@@H](NCCN)NC(=O)[C@@H]2[C@@H](O)CCN2C(=O)[C@H]([C@H](O)CCN)NC(=O)[C@H]([C@H](O)[C@@H](O)c2ccc(O)cc2)NC(=O)[C@@H]2C[C@@H](O)CN2C(=O)[C@H]([C@@H](C)O)NC1=O` [CASPOFUNGIN], the MIC in the experiment with Candida albicans [1] worked out at 0.03 µg/mL (≈ 0.0274 µM); in the experiment on Candida albicans [2], 0.03 µg/mL (≈ 0.0274 µM); against Candida albicans [3] it was 0.03 µg/mL (≈ 0.0274 µM); against Candida albicans [4] it was 0.03 µg/mL (≈ 0.0274 µM); with Candida albicans [5], 1 µg/mL (≈ 0.915 µM); against Candida albicans [6] it was 0.03 µg/mL (≈ 0.0274 µM). The MIC with Candida albicans [7] was determined as 0.5 µg/mL (≈ 0.457 µM); against Candida albicans [8], 16 µg/mL (≈ 14.6 µM); in the experiment with Candida albicans [9], 0.03 µg/mL (≈ 0.0274 µM); against Pichia kudriavzevii, 4 µg/mL (≈ 3.66 µM).
